Common to all, as to assay type: cell-based
In one test the target is T1, Adenosine receptor A3 (Homo sapiens, UniProt P0DMS8).
T1 sequence (P0DMS8 whole entry): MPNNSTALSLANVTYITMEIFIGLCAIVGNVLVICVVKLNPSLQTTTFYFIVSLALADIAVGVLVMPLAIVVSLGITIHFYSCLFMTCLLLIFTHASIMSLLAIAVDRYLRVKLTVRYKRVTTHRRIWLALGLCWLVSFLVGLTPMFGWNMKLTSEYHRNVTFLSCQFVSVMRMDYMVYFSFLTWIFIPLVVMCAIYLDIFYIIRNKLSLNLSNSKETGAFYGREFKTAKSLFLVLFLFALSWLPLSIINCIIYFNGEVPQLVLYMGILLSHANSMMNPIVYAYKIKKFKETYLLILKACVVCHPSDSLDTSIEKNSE
Briefly: Displacement of [3H]MRE 3008F20 from human adenosine A3 receptor expressed in CHO cells.

The target of test [1] is T2, Adenosine receptor A1 (Homo sapiens) (UniProt P30542).
T2 sequence (whole entry): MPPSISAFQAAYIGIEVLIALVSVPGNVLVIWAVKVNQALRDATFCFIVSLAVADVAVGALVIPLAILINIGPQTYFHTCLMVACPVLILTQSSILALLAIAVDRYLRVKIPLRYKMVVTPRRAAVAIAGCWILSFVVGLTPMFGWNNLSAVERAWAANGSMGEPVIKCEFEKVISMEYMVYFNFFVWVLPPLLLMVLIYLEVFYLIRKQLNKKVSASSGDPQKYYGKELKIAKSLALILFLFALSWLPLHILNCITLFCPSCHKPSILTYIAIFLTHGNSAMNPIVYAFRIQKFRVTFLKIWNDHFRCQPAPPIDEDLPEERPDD
The test can be described thus: (§1) Displacement of [3H]DPCPX from human adenosine A1 receptor expressed in CHO cells. The arrangement: concentration or dose not given beside the values. The conditions noted are these: concentration not given here. The gist of the method: (§2)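 Membranes from transfected CHO cells (50 µg protein/assay) in 50 mM Tris-HCl pH 7.4, incubated 120 min at 25 °C with 1 nM radioligand and at least six to eight test concentrations. Nonspecific binding with 10 µM CHA. Filtration on GF/B filters and scintillation counting. Ki from IC50 by Cheng-Prusoff, nonlinear least-squares fitting.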

A further test concerns the target T3, Adenosine receptor A1 (Homo sapiens, UniProt P30542).
T3 sequence (P30542 whole entry): T2 sequence (whole entry)
The test is described as §1. In a few lines: as §2

Test [2] deals with T4, Adenosine receptor A2b (Homo sapiens) (UniProt P29275).
T4 sequence (whole entry): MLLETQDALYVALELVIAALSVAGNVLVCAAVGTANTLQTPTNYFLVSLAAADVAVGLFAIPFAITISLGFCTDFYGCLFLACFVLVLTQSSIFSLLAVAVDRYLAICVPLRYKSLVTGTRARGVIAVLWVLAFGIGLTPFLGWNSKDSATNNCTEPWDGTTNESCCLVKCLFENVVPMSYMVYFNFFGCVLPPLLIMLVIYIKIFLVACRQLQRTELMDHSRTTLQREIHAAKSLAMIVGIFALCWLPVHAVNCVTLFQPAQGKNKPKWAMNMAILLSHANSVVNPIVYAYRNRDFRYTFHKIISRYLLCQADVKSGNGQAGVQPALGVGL
The test can be described thus: (§3) Displacement of [3H]MRE 2029F20 from human adenosine A2B receptor expressed in CHO cells. The settings on record: concentration not given here. The arrangement: concentration or dose not given beside the values. In a few lines:
(§4)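 Run 60 min at 25 °C in 50 mM Tris-HCl, 10 mM MgCl2, 1 mM EDTA, 0.1 mM benzamidine, pH 7.4, with 2 IU/mL adenosine deaminase, 40 nM radioligand and CHO membranes (20 µg protein/assay). At least six to eight test concentrations. Nonspecific binding with 100 µM NECA. Filtration and counting, Ki by Cheng-Prusoff.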
For orientation: Displacement assays read how much labelled ligand stays bound in the presence of the test substance.

A further test addresses T5, Adenosine receptor A2b (Homo sapiens, UniProt P29275).
T5 sequence (P29275 whole entry): T4 sequence (whole entry)
Described as §3. In a few lines: as §4

The next test deals with Adenosine receptor A2a (Homo sapiens, UniProt P29274). The test can be described thus: Displacement of [3H]ZM241385 from human adenosine A2A receptor expressed in CHO cells. The conditions noted are these: for inhibition: concentration not given here. The gist of the method: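 CHO-derived membranes (50 µg protein/assay) in 50 mM Tris-HCl, 10 mM MgCl2, pH 7.4, competed with at least six to eight compound concentrations for 60 min at 25 °C. Nonspecific binding defined by 1 µM ZM 241385. Bound ligand collected on GF/B filters and counted. Ki derived from IC50 via Cheng-Prusoff.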
Adenosine receptor A2a, sequence (P29274 whole entry): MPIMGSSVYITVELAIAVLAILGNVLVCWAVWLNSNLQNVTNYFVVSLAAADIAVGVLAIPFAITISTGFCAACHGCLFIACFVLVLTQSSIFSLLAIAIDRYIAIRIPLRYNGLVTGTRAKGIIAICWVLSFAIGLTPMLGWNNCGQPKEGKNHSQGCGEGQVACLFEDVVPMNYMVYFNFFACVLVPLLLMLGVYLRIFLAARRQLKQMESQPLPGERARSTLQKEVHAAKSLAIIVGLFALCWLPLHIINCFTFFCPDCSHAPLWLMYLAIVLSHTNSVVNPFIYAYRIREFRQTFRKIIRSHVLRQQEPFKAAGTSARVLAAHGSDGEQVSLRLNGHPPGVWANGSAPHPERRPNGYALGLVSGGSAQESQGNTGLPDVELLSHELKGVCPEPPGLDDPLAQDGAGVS

Bounds are passed on as bounds.

As usually defined, the Ki is the dissociation constant of the complex between target and ligand, obtained from inhibition or displacement. For the compound `CCOC(=O)c1c(C)nc(-c2ccccc2)c(C(=O)OCC)c1CC`, at Adenosine receptor A3, the Ki amounted to 180 nM.
On to `CCn1cc2c(nc(NC(=O)Nc3ccc(F)cc3)n3nc(-c4ccco4)nc23)n1`, for which, on Adenosine receptor A3, affinity was put at a Ki of 0.86 nM.
The same measure, in the same setting: the same measure for `Cc1cccnc1-c1nc(NC(=O)Nc2ccccc2)c2ccccc2n1`: 260 nM.
With `CCOC(=O)c1c(CC)nc(-c2ccccc2)c(C(=O)OCC)c1CC`, the affinity on Adenosine receptor A3 corresponds to a Ki of 120 nM.
A word on the inhibition: it is the share of the control response that was lost under treatment. With `O=C(Nc1ccncc1)Nc1nc2nn(CCO)cc2c2nc(-c3ccco3)nn12`, the figures for the inhibition (in test [1]; in test [2]; on Adenosine receptor A2a) were 74%, 71% and 96%, respectively. Also, the Ki was more than 1000 nM on Adenosine receptor A1, more than 1000 nM on Adenosine receptor A2b, more than 1000 nM at Adenosine receptor A2a and 5.1 nM on Adenosine receptor A3.
The compound `CCOC(=O)c1c(-c2ccccc2)nc(C)c(C(=O)SCC)c1C` returned a Ki on Adenosine receptor A3 of 20 nM.
As to `CCn1cc2c(n1)N=C(NC(=O)Nc1ccc(C)cc1)N1N=C(c3ccco3)NC21` (stereo unspecified), on Adenosine receptor A3, the Ki was found to be 0.14 nM.
With `O=C(Nc1ccncc1)Nc1nc2nn(CCCOCc3ccccc3)cc2c2nc(-c3ccco3)nn12`, the inhibition in test [1] was 74%; in test [2], 66%; at Adenosine receptor A2a, 89%. Besides, the Ki on Adenosine receptor A1 was more than 1000 nM; at Adenosine receptor A2b, more than 1000 nM; on Adenosine receptor A2a, more than 1000 nM; at Adenosine receptor A3 it was 14 nM.
Regarding `CCCOC(=O)c1c(CC)nc(-c2cccc(Cl)c2)c(C(=O)OCCC)c1CC`, the affinity on Adenosine receptor A3 corresponds to a Ki of 7.9 nM.
`O=C(Nc1cccnc1)Nc1nc2nn(CCOCc3ccccc3)cc2c2nc(-c3ccco3)nn12`: the inhibition in test [1] was determined as 85%; in test [2] it was 58%; at Adenosine receptor A2a, 82%. For the same compound, the inhibition constant (Ki) at Adenosine receptor A1 is more than 1000 nM; on Adenosine receptor A2b, more than 1000 nM; at Adenosine receptor A2a, more than 1000 nM; on Adenosine receptor A3 it was 9 nM.
`CCCOC(=O)c1c(-c2ccccc2)nc(CC)c(C(=O)OCC)c1CC` yielded a Ki on Adenosine receptor A3 of 8.3 nM.
Turning to `CCCOC(=O)c1c(C)nc(-c2ccccc2)c(C(=O)OCC)c1C`, the Ki on Adenosine receptor A3 turned out to be 210 nM.
Turning to `O=C(Nc1ccncc1)Nc1nc2nn(CCOCc3ccccc3)cc2c2nc(-c3ccco3)nn12`, the inhibition was 71% in test [1], 65% in test [2] and 97% at Adenosine receptor A2a. In addition, the Ki at Adenosine receptor A1 is more than 1000 nM; on Adenosine receptor A2b, more than 1000 nM; at Adenosine receptor A2a it was more than 1000 nM; at Adenosine receptor A3, 27 nM.
Turning to `CCCc1c(C(=O)SCC)c(C)nc(-c2ccccc2)c1C(=O)OCC`, on Adenosine receptor A3, the Ki came out at 194 nM.
`CCCOC(=O)c1c(-c2ccccc2)nc(CC)c(C(=O)OCC)c1CCC`: the Ki at Adenosine receptor A3 is 19 nM.
With `O=C(Nc1cccnc1)Nc1nc2nn(CCO)cc2c2nc(-c3ccco3)nn12`, the inhibition turned out to be 92% in test [1], 99% in test [2] and 93% at Adenosine receptor A2a. For the same compound, the Ki on Adenosine receptor A1 was more than 1000 nM; at Adenosine receptor A2b, more than 1000 nM; at Adenosine receptor A2a, more than 1000 nM; on Adenosine receptor A3, 34 nM.
Take `O=C(Nc1ccncc1)Nc1nc2nn(CCCO)cc2c2nc(-c3ccco3)nn12`: the Ki is 350 nM at Adenosine receptor A1, more than 1000 nM at Adenosine receptor A2b, more than 1000 nM at Adenosine receptor A2a and 2 nM on Adenosine receptor A3. Moreover, the inhibition in test [2] was 73%; at Adenosine receptor A2a, 95%.
Compound `O=C(Nc1ccccc1)Nc1ncnc2ccccc12` gave a Ki on Adenosine receptor A3 (cho) of 1200 nM.
`CCn1cc2c(nc(NC(=O)Nc3ccccc3OC)n3nc(-c4ccco4)nc23)n1` showed a Ki at Adenosine receptor A3 of 0.56 nM.
As for `CCOC(=O)c1c(CC)c(C(=O)OCC)c(-c2ccccc2)[n+](C)c1C`, the Ki on Adenosine receptor A3 is 380 nM.
Same read-out and setting: in the case of `CCOC(=O)c1c(-c2ccccc2)nc(CC)c(C(=O)SCC)c1CC` it was 13.4 nM.

Values taken from ChEMBL document CHEMBL1138915, “Pharmacophore based receptor modeling: the case of adenosine A3 receptor antagonists. An approach to the optimization of protein models” (J Med Chem, 2006).
